The results in this text go back to ChEMBL document CHEMBL1141072, “Conformationally constrained analogues of diacylglycerol (DAG). 25. Exploration of the sn-1 and sn-2 carbonyl functionality reveals the essential role of the sn-1 carbonyl at the lipid interface in the binding of DAG-lactones to protein kinase C” (J Med Chem, 2005).

In experiment [1] the target is Protein kinase C alpha type (Homo sapiens, UniProt P17252). Description: Inhibition of [3H]PDBu binding to recombinant protein kinase C alpha was determined at pH 7.4, 37 degree C for 5 min. In a few lines:
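PKCα displacement of [3H]PDBu in 50 mM Tris-HCl, 100 μg/ml phosphatidylserine, 4 mg/ml bovine IgG and 0.1 mM CaCl2, with a range of competitor concentrations. After incubation, chilled 7 min and 35% PEG added, then 10 min on ice and spun at 4 °C. Pellet bound radioactivity counted. Nonspecific binding measured with 64 μM unlabeled PDBu. Expressed as Ki.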

For experiment [2], the target named is T1, Protein kinase C delta type (Homo sapiens, UniProt Q05655). Description: Inhibition of [3H]-PDBu binding to C1b domain of protein kinase C delta without phosphatidylserine. In outline:
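GST-tagged δC1b expressed in BL-21 (DE3) E. coli and purified on glutathione spin columns, purity checked by SDS-PAGE. Competition with [3H]PDBu run in 50 mM Tris-HCl pH 7.4, 4 mg/ml bovine IgG, 1 mM EGTA, no phosphatidylserine, 10 min at 18 °C. Bound ligand separated by PEG precipitation on ice and counted by scintillation. Nonspecific binding taken with 64 μM unlabeled PDBu. Ki derived.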

The target in experiment [3] is T1, Protein kinase C delta type. Description: Inhibition of [3H]PDBu binding to C1b domain of protein kinase C delta with phosphatidylserine. In outline:
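δC1b domain as GST fusion, expressed in BL-21 (DE3) E. coli and spin-purified. Assay buffer 50 mM Tris-HCl pH 7.4 with 100 μg/ml phosphatidylserine, 4 mg/ml bovine IgG and 1 mM EGTA, plus [3H]PDBu and varied competitor. Incubated 10 min at 18 °C, then precipitated with PEG and pellet counted. Specific binding is total minus binding with 64 μM cold PDBu. Ki reported.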

T1 sequence (Q05655 whole entry, the tested form may be a part): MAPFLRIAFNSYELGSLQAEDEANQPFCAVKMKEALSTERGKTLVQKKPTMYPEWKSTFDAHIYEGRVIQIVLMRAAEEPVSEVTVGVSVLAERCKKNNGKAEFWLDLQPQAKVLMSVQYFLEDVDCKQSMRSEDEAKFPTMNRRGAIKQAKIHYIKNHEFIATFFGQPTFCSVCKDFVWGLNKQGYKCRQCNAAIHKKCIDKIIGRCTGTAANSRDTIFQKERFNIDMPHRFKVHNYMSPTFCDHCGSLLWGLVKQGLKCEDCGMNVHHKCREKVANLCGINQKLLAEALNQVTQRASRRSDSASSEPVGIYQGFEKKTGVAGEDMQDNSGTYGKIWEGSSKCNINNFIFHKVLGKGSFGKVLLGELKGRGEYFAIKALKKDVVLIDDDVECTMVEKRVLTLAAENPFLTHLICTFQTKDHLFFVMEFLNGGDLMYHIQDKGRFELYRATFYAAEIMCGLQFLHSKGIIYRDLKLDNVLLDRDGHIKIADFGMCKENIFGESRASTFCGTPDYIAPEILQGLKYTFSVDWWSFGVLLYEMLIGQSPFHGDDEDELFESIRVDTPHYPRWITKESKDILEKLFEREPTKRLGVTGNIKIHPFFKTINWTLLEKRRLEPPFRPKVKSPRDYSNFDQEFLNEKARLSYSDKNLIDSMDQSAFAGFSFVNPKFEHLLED

Consider `CC(C)CC(C/C=C1\CC(CO)(COC(=O)C(C)(C)C)OC1=S)CC(C)C` (stereo unspecified), for which the Ki turned out to be 23.7 nM in experiment [1], 173 nM in experiment [2] and 3.13 nM in experiment [3].
As to `CC(C)CC(C/C=C1/CC(CO)(COCC(C)(C)C)OC1=O)CC(C)C` (stereo unspecified), the Ki in experiment [1] was 5870 nM; in experiment [3], 2140 nM.
For `CC(C)CC(C/C=C1\CC(CO)(COC(=S)C(C)(C)C)OC1=O)CC(C)C` (stereo unspecified), the Ki in experiment [1] was determined as 113 nM; in experiment [2] it was 606 nM; in experiment [3], 20.6 nM.
Turning to `CC(C)CC(C/C=C1/COC(CO)(COC(=O)C(C)(C)C)C1)CC(C)C` (stereo unspecified), the Ki in experiment [1] was 622 nM; in experiment [2], 6620 nM; in experiment [3], 219 nM.
With `CC(C)CC(C/C=C1\CC(CO)(COCC(C)(C)C)OC1=O)CC(C)C` (stereo unspecified), the inhibitory constant (Ki) is 14300 nM in experiment [1], 101000 nM in experiment [2] and 1890 nM in experiment [3].
On to `CC(C)CC(C/C=C1\CC(CO)(COC(=O)C(C)(C)C)OC1=O)CC(C)C` (stereo unspecified), for which the inhibition constant (Ki) in experiment [1] amounted to 3.25 nM; in experiment [2], 103 nM.

As usually defined, the Ki is a dissociation constant, usually derived from enzyme kinetics or from competition with a known ligand.
